What was measured:
[1] = system: Staphylococcus aureus; experiment: Antimicrobial activity against heterogeneous vancomycin-intermediate Staphylococcus aureus by broth microdilution method; format: functional
In short: (§1)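 Daptomycin MICs on the blood MRSA isolates were done by broth microdilution. The broth was supplemented with calcium chloride to a final calcium of 50 mg/liter, confirmed by biochemical analysis. Isolates were grouped by PAP-AUC ratio relative to Mu3 (VSSA <0.9; hVISA 0.9 to 1.3; VISA ≥1.3).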

[2] = system: Staphylococcus aureus; experiment: Antimicrobial activity against SCCmec type III vancomycin-intermediate Staphylococcus aureus isolate b3k2345 by broth microdilution method
[3] = system: Staphylococcus aureus; experiment: Antimicrobial activity against SCCmec type IV vancomycin-intermediate Staphylococcus aureus isolate 06b41 by broth microdilution method; format: functional; in short: as §1
[4] = system: Staphylococcus aureus; experiment: Antimicrobial activity against SCCmec type II vancomycin-intermediate Staphylococcus aureus isolate b2k4781 by broth microdilution method
[5] = system: Staphylococcus aureus; experiment: Antimicrobial activity against SCCmec type III vancomycin-intermediate Staphylococcus aureus isolate 11b091 by broth microdilution method
[6] = system: Staphylococcus aureus; experiment: Antimicrobial activity against SCCmec type III vancomycin-intermediate Staphylococcus aureus isolate gs07022 by broth microdilution method
[7] = system: Staphylococcus aureus; experiment: Antimicrobial activity against SCCmec type II vancomycin-intermediate Staphylococcus aureus isolate 6zjsau7 by broth microdilution method
[8] = system: Staphylococcus aureus; experiment: Antimicrobial activity against SCCmec type III vancomycin-intermediate Staphylococcus aureus isolate 13b16 by broth microdilution method
[9] = system: Staphylococcus aureus; experiment: Antimicrobial activity against heterogeneous vancomycin-susceptible Staphylococcus aureus assessed as intermediate isolates by broth microdilution method; format: functional
In short: (§2)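 Daptomycin MICs by broth microdilution in BBL broth with calcium chloride added to a final calcium of 50 mg/liter, checked by biochemical analysis. Tested on the 200 MRSA blood isolates, grouped as hVISA/VISA or VSSA by PAP-AUC ratio relative to Mu3.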

[10] = system: Staphylococcus aureus; experiment: Antimicrobial activity against vancomycin-susceptible Staphylococcus aureus assessed as growth inhibition at 0.5 times MIC; format: functional; set-up: scale not given: the % may be the effect or the level left
[11] = system: Staphylococcus aureus; experiment: Antimicrobial activity against vancomycin-susceptible Staphylococcus aureus by broth microdilution method; format: functional; in short: as §1
[12] = system: Staphylococcus aureus; experiment: Antimicrobial activity against SCCmec type II vancomycin-intermediate Staphylococcus aureus isolate sh06024 by broth microdilution method
[13] = system: Staphylococcus aureus; experiment: Antimicrobial activity against heterogeneous vancomycin-intermediate Staphylococcus aureus assessed as growth inhibition at 0.125 times MIC; format: functional; set-up: scale not given: the % may be the effect or the level left
[14] = system: Staphylococcus aureus; experiment: Antimicrobial activity against SCCmec type III vancomycin-intermediate Staphylococcus aureus isolate gz07030 by broth microdilution method
[15] = system: Staphylococcus aureus; experiment: Antimicrobial activity against SCCmec type III vancomycin-intermediate Staphylococcus aureus isolate b6k7974 by broth microdilution method; format: functional; in short: as §1
[16] = system: Staphylococcus aureus; experiment: Antimicrobial activity against SCCmec type III vancomycin-intermediate Staphylococcus aureus isolate gz06040 by broth microdilution method
[17] = system: Staphylococcus aureus; experiment: Antimicrobial activity against SCCmec type III vancomycin-intermediate Staphylococcus aureus isolate b3k5923 by broth microdilution method
[18] = system: Staphylococcus aureus; experiment: Antimicrobial activity against SCCmec type II vancomycin-intermediate Staphylococcus aureus isolate 4sy32 by broth microdilution method
[19] = system: Staphylococcus aureus; experiment: Antimicrobial activity against SCCmec type III vancomycin-intermediate Staphylococcus aureus isolate b2k3421 by broth microdilution method
[20] = system: Staphylococcus aureus; experiment: Antimicrobial activity against heterogeneous vancomycin-intermediate Staphylococcus aureus assessed as growth inhibition at 16 times MIC; format: functional; set-up: scale not given: the % may be the effect or the level left
[21] = system: Staphylococcus aureus; experiment: Antimicrobial activity against SCCmec type III vancomycin-intermediate Staphylococcus aureus isolate b5k3578 by broth microdilution method
[22] = system: Staphylococcus aureus; experiment: Antimicrobial activity against SCCmec type III vancomycin-intermediate Staphylococcus aureus isolate gz06051 by broth microdilution method
[23] = system: Staphylococcus aureus; experiment: Antimicrobial activity against SCCmec type II vancomycin-intermediate Staphylococcus aureus isolate 07b63 by broth microdilution method
[24] = system: Staphylococcus aureus; experiment: Antimicrobial activity against SCCmec type III vancomycin-intermediate Staphylococcus aureus isolate zj07028 by broth microdilution method
[25] = system: Staphylococcus aureus; experiment: Antimicrobial activity against heterogeneous vancomycin-susceptible Staphylococcus aureus assessed as susceptible isolates by broth microdilution method; format: functional; in short: as §2
[26] = system: Staphylococcus aureus; experiment: Antimicrobial activity against heterogeneous vancomycin-intermediate Staphylococcus aureus assessed as growth inhibition at 2 times MIC; format: functional; set-up: scale not given: the % may be the effect or the level left
[27] = system: Staphylococcus aureus; experiment: Antimicrobial activity against heterogeneous vancomycin-intermediate Staphylococcus aureus assessed as intermediate isolates by broth microdilution method; format: functional; in short: as §2
[28] = system: Staphylococcus aureus; experiment: Antimicrobial activity against heterogeneous vancomycin-intermediate Staphylococcus aureus assessed as growth inhibition at MIC; format: functional; set-up: scale not given: the % may be the effect or the level left
[29] = system: Staphylococcus aureus; experiment: Antimicrobial activity against vancomycin-susceptible Staphylococcus aureus assessed as growth inhibition at 0.25 times MIC; format: functional; set-up: scale not given: the % may be the effect or the level left
[30] = system: Staphylococcus aureus; experiment: Antimicrobial activity against vancomycin-susceptible Staphylococcus aureus assessed as growth inhibition at MIC; format: functional; set-up: scale not given: the % may be the effect or the level left
[31] = system: Staphylococcus aureus; experiment: Antimicrobial activity against heterogeneous vancomycin-intermediate Staphylococcus aureus assessed as susceptible isolates by broth microdilution method; format: functional; in short: as §2
[32] = system: Staphylococcus aureus; experiment: Antimicrobial activity against SCCmec type III vancomycin-intermediate Staphylococcus aureus isolate b4k6307 by broth microdilution method
[33] = system: Staphylococcus aureus; experiment: Antimicrobial activity against vancomycin-susceptible Staphylococcus aureus assessed as growth inhibition at 4 times MIC; format: functional; set-up: scale not given: the % may be the effect or the level left
[34] = system: Staphylococcus aureus; experiment: Antimicrobial activity against SCCmec type III vancomycin-intermediate Staphylococcus aureus isolate b5k3529 by broth microdilution method
[35] = system: Staphylococcus aureus; experiment: Antimicrobial activity against heterogeneous vancomycin-intermediate Staphylococcus aureus assessed as growth inhibition at 4 times MIC; format: functional; set-up: scale not given: the % may be the effect or the level left
[36] = system: Staphylococcus aureus; experiment: Antimicrobial activity against heterogeneous vancomycin-intermediate Staphylococcus aureus assessed as growth inhibition at 0.5 times MIC; format: functional; set-up: scale not given: the % may be the effect or the level left
[37] = system: Staphylococcus aureus; experiment: Antimicrobial activity against vancomycin-susceptible Staphylococcus aureus assessed as growth inhibition at 0.125 times MIC; format: functional; set-up: scale not given: the % may be the effect or the level left
[38] = system: Staphylococcus aureus; experiment: Antimicrobial activity against heterogeneous vancomycin-intermediate Staphylococcus aureus assessed as growth inhibition at 0.25 times MIC; format: functional; set-up: scale not given: the % may be the effect or the level left
[39] = system: Staphylococcus aureus; experiment: Antimicrobial activity against SCCmec type III vancomycin-intermediate Staphylococcus aureus isolate sh07043 by broth microdilution method; format: functional; in short: as §1
[40] = system: Staphylococcus aureus; experiment: Antimicrobial activity against vancomycin-susceptible Staphylococcus aureus assessed as growth inhibition at 16 times MIC; format: functional; set-up: scale not given: the % may be the effect or the level left
[41] = system: Staphylococcus aureus; experiment: Antimicrobial activity against SCCmec type III vancomycin-intermediate Staphylococcus aureus isolate xa07029 by broth microdilution method
[42] = system: Staphylococcus aureus; experiment: Antimicrobial activity against vancomycin-intermediate Staphylococcus aureus by broth microdilution method
[43] = system: Staphylococcus aureus; experiment: Antimicrobial activity against SCCmec type III vancomycin-intermediate Staphylococcus aureus isolate b6k1642 by broth microdilution method
[44] = system: Staphylococcus aureus; experiment: Antimicrobial activity against vancomycin-susceptible Staphylococcus aureus assessed as growth inhibition at 2 times MIC; format: functional; set-up: scale not given: the % may be the effect or the level left
[45] = system: Staphylococcus aureus; experiment: Antimicrobial activity against SCCmec type III vancomycin-intermediate Staphylococcus aureus isolate bd4768 by broth microdilution method
[46] = system: Staphylococcus aureus; experiment: Antimicrobial activity against SCCmec type III vancomycin-intermediate Staphylococcus aureus isolate 5zjsau3 by broth microdilution method
[47] = system: Staphylococcus aureus; experiment: Antimicrobial activity against SCCmec type II vancomycin-intermediate Staphylococcus aureus isolate 4sy39 by broth microdilution method
[48] = system: Staphylococcus aureus; experiment: Antimicrobial activity against SCCmec type III vancomycin-intermediate Staphylococcus aureus isolate 15b52 by broth microdilution method
[49] = system: Staphylococcus aureus; experiment: Antimicrobial activity against heterogeneous vancomycin-susceptible Staphylococcus aureus assessed as resistant isolates by agar dilution method; format: functional
[50] = system: Staphylococcus aureus; experiment: Antimicrobial activity against heterogeneous vancomycin-intermediate Staphylococcus aureus by agar dilution method; format: functional
In short: (§3)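 Agar-dilution MICs were measured on a subset of 200 blood MRSA isolates from China. Agents: oxacillin, rifampin, gentamicin, levofloxacin, erythromycin, vancomycin, teicoplanin, tigecycline, ceftobiprole and linezolid. Phenotype came from the PAP-AUC ratio of each isolate to S. aureus Mu3 (VSSA <0.9; hVISA 0.9 to 1.3; VISA ≥1.3), read on BHI agar with 0 to 8.0 mg/liter vancomycin after 48 h at 35°C.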

[51] = system: Staphylococcus aureus; experiment: Antimicrobial activity against vancomycin-susceptible Staphylococcus aureus by agar dilution method; format: functional; in short: as §3
[52] = system: Staphylococcus aureus; experiment: Antimicrobial activity against heterogeneous vancomycin-intermediate Staphylococcus aureus assessed as susceptible isolates by agar dilution method; format: functional
In short: (§4)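 MICs by agar dilution for all 200 MRSA blood isolates (oxacillin, rifampin, gentamicin, levofloxacin, erythromycin, vancomycin, teicoplanin, tigecycline, ceftobiprole, linezolid). Isolates were grouped by PAP-AUC ratio against S. aureus Mu3: below 0.9 VSSA, 0.9 to 1.3 hVISA, 1.3 or more VISA.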

[53] = system: Staphylococcus aureus; experiment: Antimicrobial activity against heterogeneous vancomycin-intermediate Staphylococcus aureus assessed as intermediate isolates by agar dilution method; format: functional; in short: as §4
[54] = system: Staphylococcus aureus; experiment: Antimicrobial activity against heterogeneous vancomycin-susceptible Staphylococcus aureus assessed as intermediate isolates by agar dilution method; format: functional
[55] = system: Staphylococcus aureus; experiment: Antimicrobial activity against heterogeneous vancomycin-intermediate Staphylococcus aureus assessed as resistant isolates by agar dilution method; format: functional
[56] = system: Staphylococcus aureus; experiment: Antimicrobial activity against heterogeneous vancomycin-susceptible Staphylococcus aureus assessed as susceptible isolates by agar dilution method; format: functional; in short: as §4

CCCCCCCCCC(=O)N[C@@H](Cc1c[nH]c2ccccc12)C(=O)N[C@H](CC(N)=O)C(=O)N[C@@H](CC(=O)O)C(=O)N[C@@H]1C(=O)NCC(=O)N[C@@H](CCCN)C(=O)N[C@@H](CC(=O)O)C(=O)N[C@H](C)C(=O)N[C@@H](CC(=O)O)C(=O)NCC(=O)N[C@H](CO)C(=O)N[C@@H]([C@H](C)CC(=O)O)C(=O)N[C@@H](CC(=O)c2ccccc2N)C(=O)O[C@@H]1C
0%: Activity [9] | Activity [13] | Activity [27]
100%: Activity [20] | Activity [25] | Activity [26] | Activity [28] | Activity [30] | Activity [31] | Activity [33] | Activity [35] | Activity [40] | Activity [44]
10.7%: Activity [29]
95.1%: Activity [10]
1 µg/mL: MIC90 [1] | MIC [3] | MIC [15] | MIC [39]
0.25 µg/mL: MIC [7] | MIC [17] | MIC [22] | MIC [32]
14.8%: Activity [38]
0.58%: Activity [37]
0.5 µg/mL: MIC50 [1] | MIC [2] | MIC [4] | MIC [5] | MIC [6] | MIC [8] | MIC50 [11] | MIC90 [11] | MIC [12] | MIC [14] | MIC [16] | MIC [18] | MIC [19] | MIC [21] | MIC [23] | MIC [24] | MIC [34] | MIC [41] | MIC [42] | MIC [43] | MIC [45] | MIC [46] | MIC [47] | MIC [48]
88.9%: Activity [36]

CN[C@H](CC(C)C)C(=O)N[C@H]1C(=O)N[C@@H](CC(N)=O)C(=O)N[C@H]2C(=O)N[C@H]3C(=O)N[C@H](C(=O)N[C@H](C(=O)O)c4cc(O)cc(O)c4-c4cc3ccc4O)[C@H](O)c3ccc(c(Cl)c3)Oc3cc2cc(c3O[C@@H]2O[C@H](CO)[C@@H](O)[C@H](O)[C@H]2O[C@H]2C[C@](C)(N)[C@H](O)[C@H](C)O2)Oc2ccc(cc2Cl)[C@H]1O [VANCOMYCIN]
96.3%: Activity [52] | Activity [26]
100%: Activity [20] | Activity [33] | Activity [35] | Activity [40] | Activity [56] | Activity [44]
1 µg/mL: MIC50 [50] | MIC50 [51] | MIC90 [51]
99.4%: Activity [30]
2 µg/mL: MIC90 [50]
35.8%: Activity [10]
85.2%: Activity [28]
0%: Activity [49] | Activity [13] | Activity [54] | Activity [29] | Activity [55] | Activity [37] | Activity [38]
3.7%: Activity [53] | Activity [36]

— ChEMBL document CHEMBL1649574, “Prevalence and characterization of heterogeneous vancomycin-intermediate Staphylococcus aureus isolates from 14 cities in China” (2009)
